Consider 39 molecules from ChEMBL document CHEMBL2086341, “COX inhibitors Indomethacin and Sulindac derivatives as antiproliferative agents: synthesis, biological evaluation, and mechanism investigation” (Eur J Med Chem, 2012).

Active and inactive are the calls of the source. No cut-off for these calls is given here.

The subject of one series is HT-29. Nature of the series: Antiproliferative activity against human HT-29 cells after 72 hrs by MTT assay. It is filed as functional, cell-based. In a few lines: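 HT29 colon cells grown in RPMI 1640 with 10% FBS, 2 mmol/l glutamine, 1 mmol/l pyruvate and penicillin-streptomycin at 37 °C, 5% CO2. Cells seeded at 4000/well and attached for 24 h. Treated 72 h with 1000 to 0.32 µM (5-fold dilutions), final DMSO <0.1%; DMSO vehicle controls. MTT 0.5 mg/ml for 2 h, solubilized in DMSO, A570 read. Run in quadruplicate.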

For a further series, the system named is SK-BR-3. Briefly: Antiproliferative activity against human SKBR3 cells after 72 hrs by MTT assay. The format is functional, cell-based. The settings on record: SK-BR-3, 72 h. In general terms: Formazan colour is commonly taken as a measure of viable cells.
The subject of the next series is NCI-H292. Briefly: Antiproliferative activity against human NCI-H292 cells after 72 hrs by MTT assay. It is filed as functional, cell-based. The following applies: NCI-H292, 72 h.
The next series has as its system NCI-H522. Nature of the series: Antiproliferative activity against human NCI-H522 cells after 72 hrs by MTT assay. The format is functional, cell-based. The settings on record: NCI-H522, 72 h.
Series [1] in a line: Antiproliferative activity against human MDA468 cells after 72 hrs by MTT assay. The settings on record: MDA-MB-468, 72 h. The format is functional, cell-based.
A further series concerns MCF7. Nature of the series: Antiproliferative activity against human MCF7 cells after 72 hrs by MTT assay. The format is functional, cell-based. The settings on record: MCF7, 72 h.
The subject of another series is IMR-90. Briefly: Cytotoxicity against human IMR90 cells after 72 hrs by MTT assay. It is filed as cell-based. The settings on record: IMR-90, 72 h.
Series [2] is filed under the species Bos taurus. Briefly: Inhibition of bovine tubulin polymerization at 25 uM using microtubule-associated protein rich tubulin measured for 20 mins by spectrophotometry. Put shortly:
(§1)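 Bovine brain MAP-rich tubulin at 2 mg/ml in 80 mM PIPES pH 6.9, 2 mM MgCl2, 0.5 mM EGTA, 5% glycerol. Mixed with compound in DMSO or DMSO control at 37 °C. Polymerization started with GTP (2 µl of 1 mM stock) and followed as absorbance at 340 nm over 20 min.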

For series [3], the species on record is Bos taurus. Nature of the series: Inhibition of bovine tubulin polymerization using microtubule-associated protein rich tubulin measured for 20 mins by spectrophotometry. In a few lines:
as §1

The species named for series [4] is Bos taurus. Nature of the series: Inhibition of bovine tubulin polymerization at 8 uM using microtubule-associated protein rich tubulin at 10 mins by spectrophotometry relative to control. In a few lines: as §1
For series [5], the species on record is Bos taurus. Nature of the series: Inhibition of bovine tubulin polymerization at 10 uM using microtubule-associated protein rich tubulin at 10 mins by spectrophotometry relative to control. In a few lines:
as §1

Series [6] is filed under the species Bos taurus. Briefly: Induction of bovine tubulin polymerization at 2 uM using microtubule-associated protein rich tubulin measured for 20 mins by spectrophotometry. In a few lines:
as §1

The species named for series [7] is Bos taurus. Nature of the series: Induction of bovine tubulin polymerization at 5 uM using microtubule-associated protein rich tubulin measured for 20 mins by spectrophotometry. Put shortly:
as §1

Series [8] can be described thus: Solubility of the compound in RPMI 1640 cell culture medium. The format is physicochemical.
Where [9] appears, read: Homo sapiens, HT-29, 72 h, read-out: IC50.

A word on the IC50: it is the concentration that gives 50% inhibition. For `COc1ccc2c(c1)c(CC(=O)NCCN1CCCCC1)c(C)n2C(=O)c1ccc(Cl)cc1`, the IC50 in the series with HT-29 (setting [9]) stood at 277 µM.
For the molecule `COc1ccc2c(c1)c(CC(=O)NCCN(C)C)c(C)n2C(=O)c1ccc(OC)c(OC)c1`, in the series with HT-29 (setting [9]), the IC50 was found to be 44 µM.
For orientation: inhibition means the drop in the measured response relative to a control, in per cent. For `COc1ccc2c(c1)c(CC(=O)NCCN(C)C)c(C)n2S(=O)(=O)c1ccccc1`, the IC50 worked out at 7.7 µM in the series on HT-29 (setting [9]); 6.39 µM in the series with SK-BR-3; 4.85 µM in the series on NCI-H292; 14.1 µM with NCI-H522; 15.9 µM in [1]; 4.88 µM in the series on MCF7. Moreover, the midpoint of inhibition in the series with IMR-90, the IC50, lay at 18.7 µM. Also, in the series filed under Bos taurus [2], the inhibition entry is “Active”.
As for `COc1ccc2c(c1)c(CC(=O)Nc1ccc(Cl)cc1)c(C)n2C(=O)c1ccc(Cl)cc1`, the half-inhibitory concentration (IC50) in the series with HT-29 (setting [9]) stood at 68 µM.
Same read-out and setting: then `COc1ccc2c(c1)c(CC(=O)O)c(C)n2C(=O)c1ccc(Cl)cc1` [INDOMETHACIN], with 1050 µM.
Same read-out and setting: then `COc1ccc(C(=O)n2c(C)c(CC(=O)NCCN(C)C)c3cc(OC)ccc32)cc1`, with 17.8 µM.
On the same count and under the same terms, then `CC1=C(CC(=O)NCCN(C)C)c2cc(F)ccc2/C1=C\c1ccc(Cl)cc1`, with 12.4 µM.
Consider `CC1=C(CC(=O)O)c2cc(F)ccc2/C1=C\c1ccc([S+](C)[O-])cc1` (stereo not drawn) [SULINDAC], for which, in the series on HT-29 (setting [9]), the 50% inhibitory concentration (IC50) amounted to 1730 µM.
On the same count and under the same terms, then `CCCCCCCCNC(=O)CC1=C(C)/C(=C/c2ccc([S+](C)[O-])cc2)c2ccc(F)cc21` (stereo not drawn), with 307 µM.
Consider `COc1ccc2c(c1)c(CC(=O)NCCN(C)C)c(C)n2C(=O)c1ccc(Br)cc1`, for which the IC50 turned out to be 13.5 µM in the series on HT-29 (setting [9]); 4.81 µM in the series with SK-BR-3; 3.47 µM with NCI-H292; 10.6 µM in the series with NCI-H522; 2.91 µM in [1]; 9.53 µM with MCF7. Also, in the series with IMR-90, the IC50 came out at 41.7 µM. Besides, the inhibition entry in the series listed under Bos taurus [2] was “Active”.
With `CC1=C(CC(=O)NCCCN(C)C)c2cc(F)ccc2/C1=C\c1ccc([S+](C)[O-])cc1` (stereo not drawn), in the series on HT-29 (setting [9]), the half-maximal inhibitory concentration (IC50) stood at 465 µM.
Consider `COc1ccc(NC(=O)CC2=C(C)/C(=C/c3ccc([S+](C)[O-])cc3)c3ccc(F)cc32)cc1` (stereo not drawn), for which the IC50 with HT-29 (setting [9]) turned out to be 2540 µM.
Regarding `CC1=C(CC(=O)NCCN(C)C)c2cc(F)ccc2/C1=C\c1ccc2ccccc2c1`, the IC50 in the series with HT-29 (setting [9]) was determined as 271 µM.
Take `COc1ccc2c(c1)c(CC(=O)NCCN(C)C)c(C)n2C(=O)c1cc(OC)c(OC)c(OC)c1`: the IC50 came to 2.7 µM with HT-29 (setting [9]); 4.63 µM in the series with SK-BR-3; 0.51 µM with NCI-H292; 3 µM in the series on NCI-H522; 2.87 µM in series [1]; 0.9 µM with MCF7. Also, half-maximal inhibition in the series with IMR-90 (IC50) required 17.2 µM. For the same molecule, the inhibition result in the series listed under Bos taurus [2] was “Active”. Also, the values for the inhibition result in the series listed under Bos taurus [3], in the series filed under Bos taurus [4] and in the series filed under Bos taurus [5] were “Dose-dependent effect”, 20% and 56%, respectively. Besides, the outcome in the series listed under Bos taurus [6] and in the series filed under Bos taurus [7] was Active.
As to `COc1ccc2c(c1)c(CC(=O)NCCN1CCCC1)c(C)n2C(=O)c1cc(OC)c(OC)c(OC)c1`, the concentration for half-maximal inhibition (IC50) in the series with HT-29 (setting [9]) stood at 34 µM.
On to `COc1ccc(/C=C2/C(C)=C(CC(=O)NCCN(C)C)c3cc(F)ccc32)cc1`, for which, in the series with HT-29 (setting [9]), the 50% inhibitory concentration (IC50) came out at 20 µM.
Still for that read-out and setting: then `CCCCCCNC(=O)CC1=C(C)/C(=C/c2ccc([S+](C)[O-])cc2)c2ccc(F)cc21` (stereo not drawn), with 53 µM; and `COc1ccc2c(c1)c(CC(=O)NCCN(C)C)c(C)n2C(=O)c1ccc(Cl)cc1`, with 170 µM.
Regarding `COc1ccc2c(c1)c(CC(=O)NCCN1CCOCC1)c(C)n2C(=O)c1ccc(OC)c(OC)c1`, in the series on HT-29 (ht-29), the half-inhibitory concentration (IC50) entry is reported as “ND(Insoluble)”. Moreover, the solubility entry in [8] is given as “Insoluble”.
As to `CCCCCC(C)NC(=O)CC1=C(C)/C(=C/c2ccc([S+](C)[O-])cc2)c2ccc(F)cc21` (stereo not drawn), the IC50 in the series with HT-29 (setting [9]) was 2140 µM.
`COc1cccc(NC(=O)Cc2c(C)n(C(=O)c3ccc(Cl)cc3)c3ccc(OC)cc23)c1`: the concentration for half-maximal inhibition (IC50) in the series on HT-29 (setting [9]) came out at 1190 µM.
`COc1ccc2c(c1)c(CC(=O)NCCCCCNC(=O)Cc1c(C)n(C(=O)c3ccc(Cl)cc3)c3ccc(OC)cc13)c(C)n2C(=O)c1ccc(Cl)cc1`: in the series on HT-29 (setting [9]), the 50% inhibitory concentration (IC50) is 110 µM.
With `CC1=C(CC(=O)NCCN(C)C)c2cc(F)ccc2/C1=C\c1ccc([S+](C)[O-])cc1` (stereo not drawn), the half-inhibitory concentration (IC50) in the series with HT-29 (setting [9]) was determined as 47 µM.
On the same count and under the same terms, then `CC1=C(CC(=O)Nc2ccc(C#N)cc2)c2cc(F)ccc2/C1=C\c1ccc([S+](C)[O-])cc1` (stereo not drawn), with 2580 µM; and `COc1ccc2c(c1)c(CC(=O)NCCN1CCOCC1)c(C)n2C(=O)c1cc(OC)c(OC)c(OC)c1`, with 611 µM.
Consider `COc1ccc2c(c1)c(CC(=O)NCc1ccc(CNC(=O)Cc3c(C)n(C(=O)c4ccc(Cl)cc4)c4ccc(OC)cc34)cc1)c(C)n2C(=O)c1ccc(Cl)cc1`, for which, in the series on HT-29 (ht-29), the half-inhibitory concentration (IC50) entry is on record as “ND(Insoluble)”. Moreover, the solubility result in series [8] is reported as “Insoluble”.
Regarding `CC1=C(CC(=O)NCCC(C)C)c2cc(F)ccc2/C1=C\c1ccc([S+](C)[O-])cc1` (stereo not drawn), the IC50 in the series with HT-29 (setting [9]) came to 1430 µM.
In the case of `CCCCCCNC(=O)Cc1c(C)n(C(=O)c2ccc(Cl)cc2)c2ccc(OC)cc12`, in the series on HT-29 (setting [9]), the IC50 is 1330 µM.
The same measure, in the same setting: then `COc1cc(/C=C2/C(C)=C(CC(=O)NCCN(C)C)c3cc(F)ccc32)cc(OC)c1OC`, with 140 µM; and `CC1=C(CC(=O)NCCN2CCCC2)c2cc(F)ccc2/C1=C\c1ccc([S+](C)[O-])cc1` (stereo not drawn), with 52 µM.
For the molecule `CC1=C(CC(=O)Nc2ccc(Cl)cc2)c2cc(F)ccc2/C1=C\c1ccc([S+](C)[O-])cc1` (stereo not drawn), the half-inhibitory concentration (IC50) in the series with HT-29 (setting [9]) stood at 1700 µM.
With `CC1=C(CC(=O)NCCN(C)C)c2cc(F)ccc2/C1=C\c1ccc(Br)cc1`, the IC50 in the series on HT-29 (setting [9]) was 20 µM.
The same measure, in the same setting: then `CCCCNC(=O)CC1=C(C)/C(=C/c2ccc([S+](C)[O-])cc2)c2ccc(F)cc21` (stereo not drawn), with 124 µM.
In the case of `CSc1ccc(/C=C2/C(C)=C(CC(=O)NCCN(C)C)c3cc(F)ccc32)cc1`, the IC50 in the series with HT-29 (setting [9]) worked out at 11.3 µM.
Consider `COc1ccc2c(c1)c(CC(=O)NCCN1CCCC1)c(C)n2C(=O)c1ccc(Cl)cc1`, for which the IC50 in the series with HT-29 (setting [9]) amounted to 38 µM.
As for `COc1ccc2c(c1)c(CC(=O)NCCN1CCOCC1)c(C)n2C(=O)c1ccc(Br)cc1`, the half-maximal inhibitory concentration (IC50) entry in the series with HT-29 (ht-29) is recorded as “ND(Insoluble)”. The solubility entry in series [8] is given as “Insoluble”.
In the case of `COc1ccc2c(c1)c(CC(=O)Nc1ccccc1OC)c(C)n2C(=O)c1ccc(Cl)cc1`, the 50% inhibitory concentration (IC50) with HT-29 (setting [9]) is 1120 µM.
On the same count and under the same terms, then `COc1ccc2c(c1)c(CC(=O)NCCN(C)C)c(C)n2C(=O)c1ccc2ccccc2c1`, with 29 µM; and `COc1ccc2c(c1)c(CC(=O)Nc1ccc(I)cc1)c(C)n2C(=O)c1ccc(Cl)cc1`, with 52 µM.
